# In ChEMBL document CHEMBL5360630, “Macrocyclic Peptidomimetic Plasmepsin X Inhibitors with Potent In Vitro and In Vivo Antimalarial Activity” (J Med Chem, 2023):
# Active and inactive are the calls of the source. No cut-off for these calls is given here.
# Legend:
# Plasmodium falciparum [1] = assay: Antiplasmodial activity against Plasmodium falciparum infected in PfalcHy mouse assessed as reduction in blood parasitemia level administered orally; format: functional, organism-based; details: dose 40.0 mg/kg, route po
# Outline: (§1)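 Female NSG mice (22–28 g) engrafted with human erythrocytes by daily i.p./i.v. injection; once >40% circulating human RBCs, infected i.v. with P. falciparum Pf3D7 0087/N9. Oral gavage (10 mL/kg) from ~1.3% parasitemia (Day 1); 40 mg/kg QD, BID or TID for 4 days. Parasitemia in tail blood by flow cytometry (TER-119-PE, SYTO-16) and Giemsa smears; stage distribution examined on day 3.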
# [2] = Toxicity in NMRI mouse assessed as drug tolerance at 50 mg/kg, po measured upto 24 hrs by UP-LCMS analysis; format: organism-based; details: in vivo
# Outline: (§2)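 Female NMRI mice (10–12 weeks, 29–32 g), acclimatized 1 week, given a single peroral bolus of 50 mg/kg (10 mL/kg). Toxicity signs scored on a 0–6 scale at 0–2, 5, 10, 15, 30, 60, 120, 240 min and 24 h after dosing.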
# [3] = Toxicity in NMRI mouse assessed as adverse effect at 50 mg/kg, po measured upto 24 hrs by UP-LCMS analysis; format: organism-based; details: in vivo; outline: as §2
# Plasmodium falciparum [4] = assay: Antiplasmodial activity against Plasmodium falciparum infected in NSG mouse model assessed as accumulation of circulating mature schizonts at 40 mg/kg, po measured after 3 days by giemsa staining based flow cytometry analysis; format: functional, organism-based; details: time 3.0 day; outline: as §1
smiles,measurement,setting,value
CCCN1CCCCCc2cccc(c2)C[C@@H]([C@H](O)CNC(C)(C)c2cccc(OC)c2)NC(=O)c2cccc(c2)C1=O,Activity,Plasmodium falciparum [1],Dose-Dependent Effect
same,Activity,[2],Non-Toxic
same,Activity,[3],Non-Toxic
same,Activity,Plasmodium falciparum [4],Active
